How the values were obtained:
[1] = Metabolic stability in human liver microsomes assessed as parent compound remaining at 1 uM after 60 mins in presence of NADPH by LC-MS/MS analysis; format: ADME, microsome; conditions: read-out: Stability
Procedure, shortened: (§1)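 Compound incubated 60 min at 37 °C with human, rat or guinea pig liver microsomes; percent parent remaining, triplicates.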

Prostaglandin E synthase [2] = target: T1, Prostaglandin E synthase (Homo sapiens, UniProt O14684); experiment: Inhibition of recombinant human mPGES1 expressed in CHO cells assessed as reduction in PGE2 production using PGH2 as substrate incubated for 10 mins followed by substrate addition measured for 1 min; format: cell-based
T1 sequence (O14684 whole entry): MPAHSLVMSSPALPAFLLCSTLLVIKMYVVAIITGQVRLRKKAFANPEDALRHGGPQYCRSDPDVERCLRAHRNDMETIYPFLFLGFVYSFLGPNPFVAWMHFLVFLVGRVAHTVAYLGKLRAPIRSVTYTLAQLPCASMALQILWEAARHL

Prostaglandin E synthase [3] = target: T1, Prostaglandin E synthase; experiment: Inhibition of mPGES1 in human A549 cells assessed as reduction in IL-1beta-induced PGE2 production preincubated for 30 mins followed by incubation with IL-1beta for 16 to 20 hrs measured after 10 mins by HTRF assay; format: cell-based
Prostaglandin E synthase [4] = target: T1, Prostaglandin E synthase; experiment: Inhibition of mPGES1 in human whole blood assessed as reduction in LPS-induced PGE2 production measured after 20 to 24 hrs
[5] = Metabolic stability in guinea pig liver microsomes assessed as parent compound remaining at 1 uM after 60 mins in presence of NADPH by LC-MS/MS analysis; format: ADME, Cavia porcellus, microsome; conditions: read-out: Stability; procedure, shortened: as §1
CYP1A2 = target: T2, CYP1A2 (Homo sapiens, UniProt P05177); experiment: Inhibition of CYP1A2 in human liver microsomes at 10 uM after 20 mins in presence of NADPH by LC-MS/MS analysis; format: ADME
T2 sequence (P05177 whole entry): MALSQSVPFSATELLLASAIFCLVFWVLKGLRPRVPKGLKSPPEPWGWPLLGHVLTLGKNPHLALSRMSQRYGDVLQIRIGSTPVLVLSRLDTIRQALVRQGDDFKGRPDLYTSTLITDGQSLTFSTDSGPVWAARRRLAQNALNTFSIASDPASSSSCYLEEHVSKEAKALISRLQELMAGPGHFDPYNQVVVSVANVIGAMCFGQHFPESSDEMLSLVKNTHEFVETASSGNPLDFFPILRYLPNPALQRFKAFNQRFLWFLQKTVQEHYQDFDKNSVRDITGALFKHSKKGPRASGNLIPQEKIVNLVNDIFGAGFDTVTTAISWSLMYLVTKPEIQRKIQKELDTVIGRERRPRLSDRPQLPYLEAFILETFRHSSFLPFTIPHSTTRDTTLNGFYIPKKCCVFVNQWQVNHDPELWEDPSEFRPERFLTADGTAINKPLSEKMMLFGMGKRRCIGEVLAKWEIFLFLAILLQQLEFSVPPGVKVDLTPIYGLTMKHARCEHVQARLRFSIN
Procedure, shortened: (§2)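 Percent inhibition of each CYP isoform by test compound at 10 µM, compared with a no-inhibitor control. Run in triplicate.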

CYP2D6 = CYP2D6 (Homo sapiens, UniProt P10635); experiment: (§3) Inhibition of CYP2D6 in human liver microsomes at 10 uM after 20 mins in presence of NADPH by LC-MS/MS analysis; format: ADME; conditions: liver microsomes; procedure, shortened: as §2
CYP3A4 = CYP3A4 (Homo sapiens, UniProt P08684); experiment: Inhibition of CYP3A4 in human liver microsomes at 10 uM after 20 mins in presence of NADPH by LC-MS/MS analysis; format: ADME; procedure, shortened: as §2
CYP2C9 = CYP2C9 (Homo sapiens, UniProt P11712); experiment: Inhibition of CYP2C9 in human liver microsomes at 10 uM after 20 mins in presence of NADPH by LC-MS/MS analysis; format: ADME; procedure, shortened: as §2
CYP2C19 = CYP2C19 (Homo sapiens, UniProt P33261); experiment: Inhibition of CYP2C19 in human liver microsomes at 10 uM after 40 mins in presence of NADPH by LC-MS/MS analysis; format: ADME; procedure, shortened: as §2
[6] = Protein binding in human plasma at 10 uM after 5 hrs by equilibrium dialysis based LC-MS/MS analysis; format: ADME, cell-free; conditions: read-out: PPB (converted)
Procedure, shortened: (§4)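 Equilibrium dialysis at 10 μM compound; result expressed as percent bound.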

[7] = Protein binding in guinea pig plasma at 10 uM after 5 hrs by equilibrium dialysis based LC-MS/MS analysis; format: ADME, cell-free, Cavia porcellus; conditions: read-out: PPB (converted); procedure, shortened: as §4
[8] = Apparent passive permeability of the compound by PAMPA; format: ADME
Procedure, shortened: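 Passive permeability by PAMPA, using a 2% lecithin in dodecane membrane. Run in triplicate.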

Cytochrome P450 2D6 = Cytochrome P450 2D6 (Homo sapiens, UniProt P10635); experiment: as §3; format: ADME; conditions: microsomes, 20 min, 10 µM; procedure, shortened: as §2
[9] = Metabolic stability in rat liver microsomes assessed as parent compound remaining at 1 uM after 60 mins in presence of NADPH by LC-MS/MS analysis; format: ADME, microsome; conditions: read-out: Stability; procedure, shortened: as §1
hERG (KCNH2) = hERG (KCNH2) (Homo sapiens, UniProt Q12809); experiment: Inhibition of human ERG at 10 uM by patch clamp assay relative to control
Procedure, shortened: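 hERG current measured by patch clamp with test compound at 10 µM; result given as % inhibition.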

Chain of CYP2C19 (P33261 whole entry): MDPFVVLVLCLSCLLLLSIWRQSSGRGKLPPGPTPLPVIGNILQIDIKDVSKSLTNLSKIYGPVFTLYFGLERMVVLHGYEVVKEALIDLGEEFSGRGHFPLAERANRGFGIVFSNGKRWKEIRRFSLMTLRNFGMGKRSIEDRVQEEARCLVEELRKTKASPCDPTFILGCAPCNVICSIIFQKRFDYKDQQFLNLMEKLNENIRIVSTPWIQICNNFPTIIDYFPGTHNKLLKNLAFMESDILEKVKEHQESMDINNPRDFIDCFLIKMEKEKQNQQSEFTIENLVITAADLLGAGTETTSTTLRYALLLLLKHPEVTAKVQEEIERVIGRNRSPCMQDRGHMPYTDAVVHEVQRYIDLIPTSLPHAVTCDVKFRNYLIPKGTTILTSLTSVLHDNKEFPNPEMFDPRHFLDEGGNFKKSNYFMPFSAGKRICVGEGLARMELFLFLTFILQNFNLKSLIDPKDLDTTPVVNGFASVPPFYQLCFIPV
Chain of CYP3A4 (P08684 whole entry): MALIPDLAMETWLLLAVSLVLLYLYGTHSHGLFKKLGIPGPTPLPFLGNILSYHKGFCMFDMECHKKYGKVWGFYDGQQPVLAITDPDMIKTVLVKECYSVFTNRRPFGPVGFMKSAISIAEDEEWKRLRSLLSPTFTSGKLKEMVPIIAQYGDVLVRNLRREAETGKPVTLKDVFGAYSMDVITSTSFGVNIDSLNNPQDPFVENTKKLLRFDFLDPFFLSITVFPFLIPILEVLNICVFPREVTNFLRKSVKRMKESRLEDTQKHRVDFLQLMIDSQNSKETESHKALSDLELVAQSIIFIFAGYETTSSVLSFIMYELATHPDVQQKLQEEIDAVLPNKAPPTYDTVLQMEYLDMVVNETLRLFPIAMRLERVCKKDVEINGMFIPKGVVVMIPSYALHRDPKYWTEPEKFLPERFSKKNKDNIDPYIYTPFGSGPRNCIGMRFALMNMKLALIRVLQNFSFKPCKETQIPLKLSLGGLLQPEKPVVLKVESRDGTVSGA
Chain of CYP2D6 (P10635 whole entry): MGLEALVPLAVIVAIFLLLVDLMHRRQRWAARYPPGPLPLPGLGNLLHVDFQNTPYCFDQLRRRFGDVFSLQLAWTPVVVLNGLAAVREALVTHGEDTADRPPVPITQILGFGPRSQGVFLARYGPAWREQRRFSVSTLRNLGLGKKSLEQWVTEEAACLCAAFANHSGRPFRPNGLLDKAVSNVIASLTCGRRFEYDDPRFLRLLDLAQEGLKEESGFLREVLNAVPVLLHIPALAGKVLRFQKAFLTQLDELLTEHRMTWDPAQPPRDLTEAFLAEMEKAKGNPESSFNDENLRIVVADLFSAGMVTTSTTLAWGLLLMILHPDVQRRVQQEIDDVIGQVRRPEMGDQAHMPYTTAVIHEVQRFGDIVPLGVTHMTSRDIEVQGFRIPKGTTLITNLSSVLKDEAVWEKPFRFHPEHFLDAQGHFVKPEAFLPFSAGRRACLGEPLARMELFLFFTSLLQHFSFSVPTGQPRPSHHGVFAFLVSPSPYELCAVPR
Chain of CYP2C9 (P11712 whole entry): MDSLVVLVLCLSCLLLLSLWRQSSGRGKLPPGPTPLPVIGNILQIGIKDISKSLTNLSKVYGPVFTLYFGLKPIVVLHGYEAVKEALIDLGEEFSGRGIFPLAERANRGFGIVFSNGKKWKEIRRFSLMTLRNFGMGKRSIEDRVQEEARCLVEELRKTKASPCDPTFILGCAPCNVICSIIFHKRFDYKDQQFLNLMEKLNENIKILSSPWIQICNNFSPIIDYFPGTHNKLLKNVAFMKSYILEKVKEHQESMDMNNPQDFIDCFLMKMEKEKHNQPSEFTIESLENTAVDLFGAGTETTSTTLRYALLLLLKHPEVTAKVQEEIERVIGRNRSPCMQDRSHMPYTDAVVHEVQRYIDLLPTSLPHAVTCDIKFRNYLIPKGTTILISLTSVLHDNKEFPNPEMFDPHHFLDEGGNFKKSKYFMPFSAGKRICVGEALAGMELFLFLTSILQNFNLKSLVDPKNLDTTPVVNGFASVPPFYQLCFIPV
Chain of hERG (KCNH2) (Q12809 whole entry): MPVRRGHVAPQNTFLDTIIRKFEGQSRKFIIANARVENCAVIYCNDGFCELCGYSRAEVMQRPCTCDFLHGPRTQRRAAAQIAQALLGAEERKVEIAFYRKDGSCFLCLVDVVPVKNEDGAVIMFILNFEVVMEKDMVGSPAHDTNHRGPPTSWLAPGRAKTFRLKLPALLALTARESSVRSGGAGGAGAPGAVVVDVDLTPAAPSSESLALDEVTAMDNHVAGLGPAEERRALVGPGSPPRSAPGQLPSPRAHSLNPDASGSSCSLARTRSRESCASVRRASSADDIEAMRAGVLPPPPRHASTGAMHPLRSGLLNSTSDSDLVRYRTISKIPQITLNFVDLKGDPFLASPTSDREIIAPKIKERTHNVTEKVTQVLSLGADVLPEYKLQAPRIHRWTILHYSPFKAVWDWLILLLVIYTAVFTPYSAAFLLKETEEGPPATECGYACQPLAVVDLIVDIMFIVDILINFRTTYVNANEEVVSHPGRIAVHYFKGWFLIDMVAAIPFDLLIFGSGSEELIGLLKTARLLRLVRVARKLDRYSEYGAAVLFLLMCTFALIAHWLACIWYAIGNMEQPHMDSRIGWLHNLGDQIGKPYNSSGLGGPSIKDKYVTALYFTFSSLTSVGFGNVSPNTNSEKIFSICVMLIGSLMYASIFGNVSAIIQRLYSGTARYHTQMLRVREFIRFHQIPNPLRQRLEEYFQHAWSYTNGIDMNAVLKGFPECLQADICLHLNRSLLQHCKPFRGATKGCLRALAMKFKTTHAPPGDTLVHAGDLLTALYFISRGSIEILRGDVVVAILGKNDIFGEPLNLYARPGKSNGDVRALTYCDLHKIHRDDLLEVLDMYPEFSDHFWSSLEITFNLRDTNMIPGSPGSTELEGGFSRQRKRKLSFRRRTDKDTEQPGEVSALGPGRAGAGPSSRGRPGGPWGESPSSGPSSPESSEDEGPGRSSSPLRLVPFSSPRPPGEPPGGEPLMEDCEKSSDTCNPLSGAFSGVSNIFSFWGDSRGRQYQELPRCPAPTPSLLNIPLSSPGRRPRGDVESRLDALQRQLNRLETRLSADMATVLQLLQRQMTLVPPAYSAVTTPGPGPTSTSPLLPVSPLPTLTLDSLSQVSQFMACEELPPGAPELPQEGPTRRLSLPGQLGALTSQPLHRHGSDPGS
Chain of Cytochrome P450 2D6 (P10635 whole entry): as the sequence (P10635 whole entry) above

SMILES	remaining at 1 h, 1 µM [1]	IC50 (Prostaglandin E synthase [2])	IC50 (Prostaglandin E synthase [3])	IC50 (Prostaglandin E synthase [4])	remaining at 1 h, 1 µM [5]	inhibition at 20 min, 10 µM (CYP1A2)	inhibition at 20 min, 10 µM (CYP2D6)	inhibition at 20 min, 10 µM (CYP3A4)	inhibition at 20 min, 10 µM (CYP2C9)	inhibition at 40 min, 10 µM (CYP2C19)	fraction unbound at 5 h, 10 µM [6]	fraction unbound at 5 h, 10 µM [7]	Papp [8]	inhibition (INH) (Cytochrome P450 2D6)	remaining at 1 h, 1 µM [9]	inhibition at 10 µM (hERG (KCNH2))
Cc1cccc(Cl)c1Nc1nc2cc(C(=O)Nc3ccc(C(F)(F)F)cc3)c3c(c2[nH]1)CC(C)(C)O3	100%	0.014 µM	0.011 µM	0.337 µM	62%	25%	6%	34%	46%	19%	< 0.005	< 0.005	–	–	–	–
CC1(C)Cc2c(c(C(=O)Nc3ccccc3C(F)(F)F)cc3nc(Nc4c(F)cccc4Cl)[nH]c23)O1	93%	0.0051 µM	0.0097 µM	0.536 µM	89%	17%	4%	11%	29%	46%	< 0.005	< 0.005	0.12 ×10⁻⁶ cm/s	–	–	–
Cc1cc(C(F)(F)F)ccc1NC(=O)c1cc2nc(Nc3c(F)cccc3Cl)[nH]c2c2c1OC(C)(C)C2	82%	0.0061 µM	0.006 µM	0.27 µM	72%	26%	16%	20%	1%	38%	–	–	0.31 ×10⁻⁶ cm/s	–	91%	16.2%
CC1(C)Cc2c(c(C(=O)Nc3cc(C4CC4)ccc3F)cc3nc(Nc4c(F)cccc4Cl)[nH]c23)O1	100%	0.0036 µM	0.006 µM	1.38 µM	93%	36%	7%	-12%	42%	22%	–	–	–	–	93%	–
Cc1cccc(Cl)c1Nc1nc2cc(C(=O)Nc3cc(C4CC4)ccc3F)c3c(c2[nH]1)CC(C)(C)O3	93%	0.01 µM	–	0.447 µM	55%	14%	31%	-13%	12%	24%	–	–	–	–	89%	–
Cn1c(Nc2c(F)cccc2Cl)nc2cc(C(=O)Nc3ccc(C(F)(F)F)cn3)c3c(c21)CC(C)(C)O3	58%	0.012 µM	0.004 µM	0.673 µM	69%	14%	3%	17%	52%	10%	0.0015	0.0035	–	–	66%	–
CC1(C)Cc2c(c(C(=O)Nc3cc(C(F)F)ccc3F)cc3nc(Nc4c(F)cccc4Cl)[nH]c23)O1	88%	0.0092 µM	0.0063 µM	0.336 µM	68%	31%	-1%	4%	42%	22%	0.0018	0.005	–	–	86%	–
Cn1c(Nc2c(F)cccc2Cl)nc2cc(C(=O)Nc3ccc(C(F)(F)F)cc3)c3c(c21)CC(C)(C)O3	100%	–	–	–	68%	34%	-5%	–	44%	-7%	–	–	–	–	68%	–
Cn1c(Nc2c(F)cccc2Cl)nc2cc(C(=O)Nc3ccc(C4CC4)cc3)c3c(c21)CC(C)(C)O3	97%	0.0049 µM	0.0043 µM	0.35 µM	51%	41%	25%	19%	47%	24%	–	–	–	–	96%	–
Cc1cccc(Cl)c1Nc1nc2cc(C(=O)Nc3ccc(F)c(C(F)(F)F)c3)c3c(c2[nH]1)CC(C)(C)O3	95%	0.0054 µM	0.01 µM	0.876 µM	80%	–	–	30%	47%	31%	–	–	–	–	97%	–

Now from value to compound, other results behind:

remaining at 1 h, 1 µM [1]	IC50 (Prostaglandin E synthase [2])	IC50 (Prostaglandin E synthase [3])	IC50 (Prostaglandin E synthase [4])	remaining at 1 h, 1 µM [5]	inhibition at 20 min, 10 µM (CYP1A2)	inhibition at 20 min, 10 µM (CYP2D6)	inhibition at 20 min, 10 µM (CYP3A4)	inhibition at 20 min, 10 µM (CYP2C9)	inhibition at 40 min, 10 µM (CYP2C19)	fraction unbound at 5 h, 10 µM [6]	fraction unbound at 5 h, 10 µM [7]	Papp [8]	inhibition (INH) (Cytochrome P450 2D6)	remaining at 1 h, 1 µM [9]	SMILES	inhibition at 10 µM (hERG (KCNH2))
72%	0.0064 µM	0.015 µM	0.661 µM	80%	14%	–	24%	35%	41%	–	–	–	Not Active	–	CC1(C)Cc2c(c(C(=O)Nc3c(F)cccc3F)cc3nc(Nc4c(Cl)cccc4Cl)[nH]c23)O1	–
–	0.0049 µM	0.0052 µM	0.506 µM	86%	18%	–	17%	16%	30%	–	–	–	Not Active	–	CC1(C)Cc2c(c(C(=O)Nc3ccccc3C(F)(F)F)cc3nc(Nc4c(Cl)cccc4Cl)[nH]c23)O1	–
95%	0.016 µM	0.0032 µM	0.197 µM	74%	14%	5%	21%	26%	10%	–	–	–	–	92%	CC1(C)Cc2c(c(C(=O)Nc3cc(C4CC4)ccc3F)cc3nc(Nc4c(Cl)cccc4Cl)[nH]c23)O1	–
100%	0.0031 µM	0.0096 µM	0.57 µM	80%	–	–	37%	39%	16%	< 0.005	< 0.005	–	–	–	CC1(C)Cc2c(c(C(=O)Nc3ccc(C(F)(F)F)cc3F)cc3nc(Nc4c(F)cccc4Cl)[nH]c23)O1	–
68%	0.016 µM	0.0031 µM	0.177 µM	58%	26%	14%	23%	52%	24%	< 0.005	< 0.005	–	–	71%	Cc1ccc(NC(=O)c2cc3nc(Nc4c(F)cccc4Cl)n(C)c3c3c2OC(C)(C)C3)c(F)c1	12.8%
–	0.025 µM	0.014 µM	0.955 µM	–	–	–	–	–	–	–	–	–	–	–	CC1(C)Cc2c(c(C(=O)Nc3ccc(C(F)(F)F)cn3)cc3nc(Nc4c(F)cccc4Cl)[nH]c23)O1	–
–	0.032 µM	0.027 µM	–	–	–	–	–	–	–	–	–	–	–	–	Cc1cccc(Cl)c1Nc1nc2cc(C(=O)Nc3ccc(C(F)(F)F)cn3)c3c(c2[nH]1)CC(C)(C)O3	–

Source: ChEMBL document CHEMBL4219124, “Alleviating CYP and hERG liabilities by structure optimization of dihydrofuran-fused tricyclic benzo[d]imidazole series - Potent, selective and orally efficacious microsomal prostaglandin E synthase-1 (mPGES-1) inhibitors: Part-2” (Bioorg Med Chem Lett, 2018)
